Test results: ChEMBL document CHEMBL6182834, “Dual EGFR and telomerase inhibitory potential of new triazole tethered Schiff bases endowed with apoptosis: design, synthesis, and biological assessments” (RSC Med Chem, 2025)

What was measured:
[1] = system: Huh-7; test: Antiproliferative activity against human Huh-7 cells assessed as growth inhibition at 100 ug/mL incubated for 48 hrs by SRB assay relative to control; format: functional; conditions: read-out: GI
Method in brief: (§1)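 SRB assay: cells seeded at 3×10^3/well, allowed 24 h to attach, then exposed to 100 µg/mL for 48 h, three wells per concentration, DMSO 1% v/v vehicle control. Cells fixed with 20% trichloroacetic acid and stained with 0.4% SRB, then OD read at 570 nm. Survival fraction taken as treated OD/control OD.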

[2] = system: FaDu; test: Antiproliferative activity against human FaDu cells assessed as growth inhibition at 100 ug/mL incubated for 48 hrs by SRB assay relative to control; format: functional; conditions: read-out: GI; method in brief: as §1
[3] = system: HepG2; test: Cytotoxicity against human HepG2 cells assessed as inhibition of cell growth incubated for 48 hrs by SRB assay; format: functional, cell-based; conditions: HepG2, 48 h
Method in brief: (§2)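 Cells plated at 3×10^3/well and left 24 h to attach. Treated at 12.5, 25, 50 and 62.5 µg/mL for 48 h, three wells per concentration, with DMSO (1% v/v) vehicle control. Fixed with 20% TCA, stained with 0.4% SRB, OD read at 570 nm. Survival fraction = treated OD/control OD. IC50 from sigmoidal dose-response curve fitting.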

[4] = system: MG-63; test: Antiproliferative activity against human MG-63 cells assessed as growth inhibition at 100 ug/mL incubated for 48 hrs by SRB assay relative to control; format: functional; conditions: read-out: GI; method in brief: as §1
[5] = system: MDA-MB-468; test: Antiproliferative activity against human MDA-MB-468 cells assessed as growth inhibition at 100 ug/mL incubated for 48 hrs by SRB assay relative to control; format: functional; conditions: read-out: GI; method in brief: as §1
[6] = system: HCT-116; test: Antiproliferative activity against human HCT-116 cells assessed as growth inhibition at 100 ug/mL incubated for 48 hrs by SRB assay relative to control; format: functional; conditions: read-out: GI; method in brief: as §1
[7] = Cytotoxicity against human HNO 97 cell line assessed as inhibition of cell growth incubated for 48 hrs by SRB assay; format: functional, cell-based; conditions: HNO 97, 48 h; method in brief: as §2
[8] = system: HCT-116; test: Cytotoxicity against human HCT-116 cells assessed as inhibition of cell growth incubated for 48 hrs by SRB assay; format: functional, cell-based; conditions: HCT-116, 48 h; method in brief: as §2
[9] = system: Caco-2; test: Antiproliferative activity against human Caco-2 cells assessed as growth inhibition at 100 ug/mL incubated for 48 hrs by SRB assay relative to control; format: functional; conditions: read-out: GI; method in brief: as §1
[10] = Cytotoxicity against human oral epithelial cells (OEC) assessed as growth inhibition at 100 ug/mL incubated for 48 hrs by SRB assay relative to control; format: toxicity, cell-based, Oral epithelial cell; conditions: at 100 µg/mL, read-out: GI; method in brief: as §1
[11] = system: A-375; test: Antiproliferative activity against human A-375 cells assessed as growth inhibition at 100 ug/mL incubated for 48 hrs by SRB assay relative to control; format: functional; conditions: read-out: GI; method in brief: as §1
[12] = system: A-375; test: Cytotoxicity against human A-375 cells assessed as inhibition of cell growth incubated for 48 hrs by SRB assay; format: functional, cell-based; conditions: A-375, 48 h; method in brief: as §2
[13] = Cytotoxicity against HSF cells assessed as growth inhibition at 100 ug/mL incubated for 48 hrs by SRB assay relative to control; format: toxicity, cell-based; conditions: human, at 100 µg/mL, read-out: GI; method in brief: as §1
[14] = system: HepG2; test: Antiproliferative activity against human HepG2 cells assessed as growth inhibition at 100 ug/mL incubated for 48 hrs by SRB assay relative to control; format: functional; conditions: read-out: GI; method in brief: as §1
[15] = Antiproliferative activity against human HNO 97 cell line assessed as growth inhibition at 100 ug/mL incubated for 48 hrs by SRB assay relative to control; format: functional; conditions: read-out: GI; method in brief: as §1
[16] = system: HeLa; test: Antiproliferative activity against human HeLa cells assessed as growth inhibition at 100 ug/mL incubated for 48 hrs by SRB assay relative to control; format: functional; conditions: read-out: GI; method in brief: as §1
[17] = system: MCF7; test: Antiproliferative activity against human MCF7 cells assessed as growth inhibition at 100 ug/mL incubated for 48 hrs by SRB assay relative to control; format: functional; conditions: read-out: GI; method in brief: as §1

SMILES	inhibition of growth at 100 µg/mL [1]	inhibition of growth at 100 µg/mL [2]	IC50 [3]	inhibition of growth at 100 µg/mL [4]	inhibition of growth at 100 µg/mL [5]	inhibition of growth at 100 µg/mL [6]	IC50 [7]	IC50 [8]	inhibition of growth at 100 µg/mL [9]	inhibition at 48 h, 100 ug/mL [10]	inhibition of growth at 100 µg/mL [11]	IC50 [12]	inhibition at 48 h, 100 ug/mL [13]	inhibition of growth at 100 µg/mL [14]	inhibition of growth at 100 µg/mL [15]	inhibition of growth at 100 µg/mL [16]	inhibition of growth at 100 µg/mL [17]
COc1cccc2c1C(=O)c1c(O)c3c(c(O)c1C2=O)C[C@@](O)(C(=O)CO)C[C@@H]3O[C@H]1C[C@H](N)[C@H](O)[C@H](C)O1 [DOXORUBICIN]	63%	61%	11 µM	51%	73%	76%	9.01 µM	10.5 µM	71%	41%	52%	14.5 µM	42%	72%	59%	76%	69%
COc1ccc(/C=N/NC(=O)c2nnn(-c3ccc(F)cc3)c2C)cc1OC	65%	89%		84%	65%	81%			49%	33%	82%		21%	81%	84%	78%	87%
Cc1c(C(=O)N/N=C/c2ccccc2)nnn1-c1ccc(F)cc1	37%	70%		68%	44%	74%			20%	16%	42%		14%	54%	74%	52%	80%
COc1cc(/C=N/NC(=O)c2nnn(-c3ccc(F)cc3)c2C)cc(OC)c1OC	75%	72%	35.7 µM	63%	72%	73%	15.7 µM	18.8 µM	58%	32%	85%	13.2 µM	38%	79%	79%	56%	68%
COc1cc(/C=N/NC(=O)c2nnn(-c3ccc(Cl)cc3)c2C)cc(OC)c1OC	78%	69%		38%	59%	64%			53%	25%	63%		34%	43%	74%	42%	50%
COc1cccc(/C=N/NC(=O)c2nnn(-c3ccc(F)cc3)c2C)c1OC	68%	70%		42%	52%	64%			36%	13%	71%		9%	49%	69%	45%	78%
COc1cccc(/C=N/NC(=O)c2nnn(-c3ccc([N+](=O)[O-])cc3)c2C)c1OC	56%	56%		44%	56%	56%			32%	36%	75%		19%	56%	54%	52%	63%
COc1cccc(/C=N/NC(=O)c2nnn(-c3ccc(Br)cc3)c2C)c1OC	70%	79%		63%	63%	69%			47%	19%	73%		35%	69%	77%	68%	60%
COc1ccc(/C=N/NC(=O)c2nnn(-c3ccc(Br)cc3)c2C)cc1OC	53%	69%		42%	54%	63%			40%	28%	77%		20%	59%	86%	65%	86%
COc1cc(/C=N/NC(=O)c2nnn(-c3ccc(Br)cc3)c2C)cc(OC)c1OC	75%	73%		67%	76%	82%			64%	52%	60%		51%	76%	68%	60%	72%
Cc1c(C(=O)N/N=C/c2ccccc2)nnn1-c1ccc(Br)cc1	67%	83%		75%	65%	87%		16.9 µM	37%	23%	72%		4%	72%	89%	79%	87%
COc1cc(/C=N/NC(=O)c2nnn(-c3ccc([N+](=O)[O-])cc3)c2C)cc(OC)c1OC	74%	70%		40%	70%	35%			60%	39%	50%		28%	44%	68%	29%	49%
